Calls of active or inactive are those of the source. The rule behind the calls is not given here.
Experiments:
Plasmodium falciparum [1] = test: Antimalarial activity against Plasmodium falciparum K1 by automated image mining based cytological profiling assay; format: functional, organism-based
Summary of the method: (§1)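 Parasite cultures in 384-well format, read by automated imaging. Infected erythrocytes detected by DAPI nuclear staining against WGA-AlexaFluor 488 host-cell stain, and viability by Mitotracker Red CMXRos. Total culture parasitaemia quantified. EC50 given as mean±SD of two independent experiments, each in duplicate.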

Plasmodium falciparum [2] = test: Antimalarial activity against tightly synchronized Plasmodium falciparum K1 assessed as parasite stage accumulation index at trophozoites stages at 10 uM treated at 18 hrs post-invasion for continuous duration of 36 hrs by automated image mining based cytological profiling assay; format: functional
Summary of the method: (§2)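 Tightly synchronized cultures exposed to 10 µM final from 6 hpi (early ring), 18 hpi (late ring) or 30 hpi (mid-trophozoite) for a continuous 36 h. Erythrocytes stained with WGA-AlexaFluor 488, parasite nuclei with DAPI, functional mitochondria with Mitotracker Red CMXRos. Stages (early rings, late rings, trophozoites, schizonts) classified by nuclear spot number and size. Viable parasitaemia and stage accumulation index obtained by automated image analysis.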

Plasmodium falciparum [3] = test: Antimalarial activity against tightly synchronized Plasmodium falciparum K1 assessed as parasite stage accumulation index at schizonts stages at 10 uM treated at 30 hrs post-invasion for continuous duration of 36 hrs by automated image mining based cytological profiling assay; format: functional; summary of the method: as §2
Plasmodium falciparum [4] = test: Antimalarial activity against tightly synchronized Plasmodium falciparum W2 assessed as parasite stage accumulation index at schizonts stages at 10 uM treated at 30 hrs post-invasion for continuous duration of 36 hrs by automated image mining based cytological profiling assay; format: functional
Plasmodium falciparum [5] = test: Antimalarial activity against tightly synchronized Plasmodium falciparum HB3 assessed as parasite stage accumulation index at schizonts stages at 10 uM treated at 6 hrs post-invasion for continuous duration of 36 hrs by automated image mining based cytological profiling assay; format: functional; summary of the method: as §2
Plasmodium falciparum [6] = test: Antimalarial activity against tightly synchronized Plasmodium falciparum K1 assessed as parasite stage accumulation index at trophozoites stages at 10 uM treated at 30 hrs post-invasion for continuous duration of 36 hrs by automated image mining based cytological profiling assay; format: functional; summary of the method: as §2
Plasmodium falciparum [7] = test: Antimalarial activity against Plasmodium falciparum W2 assessed as reduction in parasite stage accumulation index at 10 uM treated at 42 hrs post-invasion for 24 hrs by automated image mining based cytological profiling assay; format: functional, organism-based
Summary of the method: (§3)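 Tightly synchronized cultures exposed from the 42 hpi mid-schizont point for 24 h to 10 µM final. Host cells stained with wheat germ agglutinin-AlexaFluor 488, parasite nuclei with DAPI and live-parasite mitochondria with Mitotracker Red CMXRos. Infected and viable parasitaemia and stage proportions quantified by automated image mining. Stage accumulation indices and parasitaemia reduction index derived.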

Plasmodium falciparum [8] = test: Antimalarial activity against Plasmodium falciparum K1 assessed as reduction in parasite stage accumulation index at 10 uM treated at 42 hrs post-invasion for 24 hrs by automated image mining based cytological profiling assay; format: functional, organism-based; summary of the method: as §3
Plasmodium falciparum [9] = test: Antimalarial activity against tightly synchronized Plasmodium falciparum K1 assessed as parasite stage accumulation index at late ring stages at 10 uM treated at 18 hrs post-invasion for continuous duration of 36 hrs by automated image mining based cytological profiling assay; format: functional; summary of the method: as §2
Plasmodium falciparum [10] = test: Antimalarial activity against tightly synchronized Plasmodium falciparum W2 assessed as parasite stage accumulation index at trophozoites stages at 10 uM treated at 18 hrs post-invasion for continuous duration of 36 hrs by automated image mining based cytological profiling assay; format: functional
Plasmodium falciparum [11] = test: Antimalarial activity against Plasmodium falciparum HB3 by automated image mining based cytological profiling assay; format: functional; summary of the method: as §1
Plasmodium falciparum [12] = test: Antimalarial activity against tightly synchronized Plasmodium falciparum W2 assessed as parasite stage accumulation index at late ring stages at 10 uM treated at 18 hrs post-invasion for continuous duration of 36 hrs by automated image mining based cytological profiling assay; format: functional; summary of the method: as §2
Plasmodium falciparum [13] = test: Antimalarial activity against tightly synchronized Plasmodium falciparum K1 assessed as parasite stage accumulation index at trophozoites stages at 10 uM treated at 6 hrs post-invasion for continuous duration of 36 hrs by automated image mining based cytological profiling assay; format: functional
Plasmodium falciparum [14] = test: Antimalarial activity against tightly synchronized Plasmodium falciparum K1 assessed as parasite stage accumulation index at schizonts stages at 10 uM treated at 6 hrs post-invasion for continuous duration of 36 hrs by automated image mining based cytological profiling assay; format: functional; summary of the method: as §2
Plasmodium falciparum [15] = test: Antimalarial activity against tightly synchronized Plasmodium falciparum K1 assessed as parasite stage accumulation index at early ring stages at 10 uM treated at 6 hrs post-invasion for continuous duration of 36 hrs by automated image mining based cytological profiling assay; format: functional; summary of the method: as §2
Plasmodium falciparum [16] = test: Antimalarial activity against tightly synchronized Plasmodium falciparum HB3 assessed as parasite stage accumulation index at schizonts stages at 10 uM treated at 18 hrs post-invasion for continuous duration of 36 hrs by automated image mining based cytological profiling assay; format: functional; summary of the method: as §2
Plasmodium falciparum [17] = test: Antimalarial activity against tightly synchronized Plasmodium falciparum W2 assessed as parasite stage accumulation index at trophozoites stages at 10 uM treated at 30 hrs post-invasion for continuous duration of 36 hrs by automated image mining based cytological profiling assay; format: functional; summary of the method: as §2
Plasmodium falciparum [18] = test: Antimalarial activity against tightly synchronized Plasmodium falciparum HB3 assessed as parasite stage accumulation index at late ring stages at 10 uM treated at 6 hrs post-invasion for continuous duration of 36 hrs by automated image mining based cytological profiling assay; format: functional; summary of the method: as §2
Plasmodium falciparum [19] = test: Antimalarial activity against Plasmodium falciparum HB3 assessed as reduction in parasite stage accumulation index at 10 uM treated at 42 hrs post-invasion for 24 hrs by automated image mining based cytological profiling assay; format: functional; summary of the method: as §3
Plasmodium falciparum [20] = test: Antimalarial activity against tightly synchronized Plasmodium falciparum W2 assessed as parasite stage accumulation index at early ring stages at 10 uM treated at 6 hrs post-invasion for continuous duration of 36 hrs by automated image mining based cytological profiling assay; format: functional; summary of the method: as §2
Plasmodium falciparum [21] = test: Antimalarial activity against Plasmodium falciparum K1 assessed as increase in schizonts parasite stage accumulation index at 10 uM treated at 42 hrs post-invasion for 24 hrs by automated image mining based cytological profiling assay; format: functional, organism-based; summary of the method: as §3
Plasmodium falciparum [22] = test: Antimalarial activity against Plasmodium falciparum HB3 assessed as increase in schizonts parasite stage accumulation index at 10 uM treated at 42 hrs post-invasion for 24 hrs by automated image mining based cytological profiling assay; format: functional; summary of the method: as §3
Plasmodium falciparum [23] = test: Antimalarial activity against tightly synchronized Plasmodium falciparum HB3 assessed as parasite stage accumulation index at trophozoites stages at 10 uM treated at 6 hrs post-invasion for continuous duration of 36 hrs by automated image mining based cytological profiling assay; format: functional; summary of the method: as §2
Plasmodium falciparum [24] = test: Antimalarial activity against tightly synchronized Plasmodium falciparum HB3 assessed as parasite stage accumulation index at trophozoites stages at 10 uM treated at 18 hrs post-invasion for continuous duration of 36 hrs by automated image mining based cytological profiling assay; format: functional; summary of the method: as §2
Plasmodium falciparum [25] = test: Antimalarial activity against tightly synchronized Plasmodium falciparum W2 assessed as parasite stage accumulation index at schizonts stages at 10 uM treated at 6 hrs post-invasion for continuous duration of 36 hrs by automated image mining based cytological profiling assay; format: functional; summary of the method: as §2
Plasmodium falciparum [26] = test: Antimalarial activity against Plasmodium falciparum W2 assessed as increase in schizonts parasite stage accumulation index at 10 uM treated at 42 hrs post-invasion for 24 hrs by automated image mining based cytological profiling assay; format: functional, organism-based; summary of the method: as §3
Plasmodium falciparum [27] = test: Antimalarial activity against tightly synchronized Plasmodium falciparum K1 assessed as parasite stage accumulation index at schizonts stages at 10 uM treated at 18 hrs post-invasion for continuous duration of 36 hrs by automated image mining based cytological profiling assay; format: functional; summary of the method: as §2
Plasmodium falciparum [28] = test: Antimalarial activity against Plasmodium falciparum W2 by automated image mining based cytological profiling assay; format: functional, organism-based; summary of the method: as §1
Plasmodium falciparum [29] = test: Antimalarial activity against tightly synchronized Plasmodium falciparum W2 assessed as parasite stage accumulation index at trophozoites stages at 10 uM treated at 6 hrs post-invasion for continuous duration of 36 hrs by automated image mining based cytological profiling assay; format: functional
Plasmodium falciparum [30] = test: Antimalarial activity against tightly synchronized Plasmodium falciparum HB3 assessed as parasite stage accumulation index at late ring stages at 10 uM treated at 18 hrs post-invasion for continuous duration of 36 hrs by automated image mining based cytological profiling assay; format: functional; summary of the method: as §2
Plasmodium falciparum [31] = test: Antimalarial activity against tightly synchronized Plasmodium falciparum HB3 assessed as parasite stage accumulation index at schizonts stages at 10 uM treated at 30 hrs post-invasion for continuous duration of 36 hrs by automated image mining based cytological profiling assay; format: functional
Plasmodium falciparum [32] = test: Antimalarial activity against tightly synchronized Plasmodium falciparum K1 assessed as parasite stage accumulation index at late ring stages at 10 uM treated at 6 hrs post-invasion for continuous duration of 36 hrs by automated image mining based cytological profiling assay; format: functional
Plasmodium falciparum [33] = test: Antimalarial activity against tightly synchronized Plasmodium falciparum HB3 assessed as parasite stage accumulation index at early ring stages at 10 uM treated at 6 hrs post-invasion for continuous duration of 36 hrs by automated image mining based cytological profiling assay; format: functional
Plasmodium falciparum [34] = test: Antimalarial activity against tightly synchronized Plasmodium falciparum W2 assessed as parasite stage accumulation index at schizonts stages at 10 uM treated at 18 hrs post-invasion for continuous duration of 36 hrs by automated image mining based cytological profiling assay; format: functional
Plasmodium falciparum [35] = test: Antimalarial activity against tightly synchronized Plasmodium falciparum W2 assessed as parasite stage accumulation index at late ring stages at 10 uM treated at 6 hrs post-invasion for continuous duration of 36 hrs by automated image mining based cytological profiling assay; format: functional

SMILES: COc1ccc(CO[C@@H]([C@H](CO)N=[N+]=[N-])[C@H](OCc2ccc(OC)cc2)c2cnc(N(C)C)nc2)cc1
- EC50 (Plasmodium falciparum [1]): 5450 nM

SMILES: COc1ccc(CO[C@H]([C@H](COC(c2ccccc2)(c2ccccc2)c2ccccc2)N=[N+]=[N-])[C@H](OCc2ccc(OC)cc2)c2cnc(N(C)C)nc2)cc1
- EC50 (Plasmodium falciparum [1]): 167 nM

SMILES: COc1ccc(CO[C@@H]([C@H](COCc2ccccc2)N=[N+]=[N-])[C@H](OCc2ccc(OC)cc2)c2cnc(N(C)C)nc2)cc1
- EC50 (Plasmodium falciparum [1]): 1420 nM

SMILES: COc1ccc(CO[C@H]([C@H](COCc2ccccc2)N=[N+]=[N-])[C@H](OCc2ccc(OC)cc2)c2cnc(N(C)C)nc2)cc1
- EC50 (Plasmodium falciparum [1]): 1200 nM

SMILES: COc1ccc(CO[C@@H]([C@H](COS(C)(=O)=O)N=[N+]=[N-])[C@H](OCc2ccc(OC)cc2)c2cnc(N(C)C)nc2)cc1
- EC50 (Plasmodium falciparum [1]): 6660 nM

SMILES: COc1ccc(CO[C@H]([C@H](COS(C)(=O)=O)N=[N+]=[N-])[C@H](OCc2ccc(OC)cc2)c2cnc(N(C)C)nc2)cc1
- EC50 (Plasmodium falciparum [1]): 11700 nM

SMILES: C[C@@H]1CC[C@H]2[C@@H](C)C(=O)O[C@@H]3O[C@@]4(C)CC[C@@H]1[C@]32OO4 [ARTEMISININ]
- Activity (Plasmodium falciparum [2]): 0.7
- Activity (Plasmodium falciparum [3]): 0.31
- EC50 (Plasmodium falciparum [1]): 3 nM
- Activity (Plasmodium falciparum [4]): 1.05
- Activity (Plasmodium falciparum [5]): 0.11
- Activity (Plasmodium falciparum [6]): 1.09
- inhibition (Plasmodium falciparum [7]): Active
- inhibition (Plasmodium falciparum [8]): Active
- Activity (Plasmodium falciparum [9]): 2.52
- Activity (Plasmodium falciparum [10]): 1.06
- EC50 (Plasmodium falciparum [11]): 18 nM
- Activity (Plasmodium falciparum [12]): 2.01
- Activity (Plasmodium falciparum [13]): 0.51
- Activity (Plasmodium falciparum [14]): 0.17
- Activity (Plasmodium falciparum [15]): 1.96
- Activity (Plasmodium falciparum [16]): 0.47
- Activity (Plasmodium falciparum [17]): 1.51
- Activity (Plasmodium falciparum [18]): 3.53
- inhibition (Plasmodium falciparum [19]): Active
- Activity (Plasmodium falciparum [20]): 2.06
- inhibition (Plasmodium falciparum [21]): Active
- inhibition (Plasmodium falciparum [22]): Active
- Activity (Plasmodium falciparum [23]): 0.37
- Activity (Plasmodium falciparum [24]): 1.06
- Activity (Plasmodium falciparum [25]): 0.47
- inhibition (Plasmodium falciparum [26]): Active
- Activity (Plasmodium falciparum [27]): 0.26
- EC50 (Plasmodium falciparum [28]): 11 nM
- Activity (Plasmodium falciparum [29]): 0.81
- Activity (Plasmodium falciparum [30]): 4.4

SMILES: CCN(CC)CCCC(C)Nc1ccnc2cc(Cl)ccc12 (configuration not stated) [CHLOROQUINE]
- Activity (Plasmodium falciparum [2]): 1.22
- Activity (Plasmodium falciparum [3]): 0.56
- EC50 (Plasmodium falciparum [1]): 208 nM
- Activity (Plasmodium falciparum [5]): 0.2
- Activity (Plasmodium falciparum [6]): 0.75
- Activity (Plasmodium falciparum [31]): 1.83
- Activity (Plasmodium falciparum [9]): 1.38
- EC50 (Plasmodium falciparum [11]): 33 nM
- Activity (Plasmodium falciparum [12]): 1.82
- Activity (Plasmodium falciparum [32]): 1.62
- Activity (Plasmodium falciparum [14]): 0.25
- Activity (Plasmodium falciparum [33]): 1.82
- Activity (Plasmodium falciparum [34]): 1.64
- Activity (Plasmodium falciparum [15]): 1.72
- Activity (Plasmodium falciparum [16]): 0.82
- Activity (Plasmodium falciparum [17]): 1.26
- Activity (Plasmodium falciparum [18]): 3.05
- Activity (Plasmodium falciparum [20]): 1.78
- Activity (Plasmodium falciparum [23]): 0.52
- Activity (Plasmodium falciparum [24]): 1.85
- Activity (Plasmodium falciparum [25]): 0.53
- Activity (Plasmodium falciparum [35]): 1.51
- Activity (Plasmodium falciparum [27]): 0.37
- EC50 (Plasmodium falciparum [28]): 221 nM
- Activity (Plasmodium falciparum [29]): 0.65
- Activity (Plasmodium falciparum [30]): 2.17

— ChEMBL document CHEMBL3352416, “Discovery of carbohybrid-based 2-aminopyrimidine analogues as a new class of rapid-acting antimalarial agents using image-based cytological profiling assay” (J Med Chem, 2014)
